Test results reported in ChEMBL document CHEMBL5303300, “EUbOPEN Chemogenomics Library - Multiplex” (2023).
“And” between values parts separate entries of the source, which are not always exact repeats. Equal entries are not always repeated.

Key:
U2OS = experiment: Multiplex assay against U2OS; assay type: toxicity, cell-based; conditions: human, number of replicates 2
Method in brief: (§1)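 Live cells were stained at seeding with Hoechst33342, BioTracker Green Microtubule Cytoskeleton Dye, MitoTracker Red and Annexin V Alexa Fluor 680. Following compound addition, they were imaged on a CQ1 microscope at 37°C and 5% CO2 and gated by CellPathfinder machine learning into Hoechst high-intensity objects or normal cells, with normal cells split into healthy, pyknosed or fragmented nuclei and pyknosed cells into mitotic or apoptotic. Tubulin, mitochondrial-mass and membrane-permeability phenotypes are per cents of healthy-nucleus cells.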

HEK-293T = experiment: Multiplex assay against HEK293T; assay type: toxicity, cell-based; conditions: human, number of replicates 2; method in brief: as §1
[1] = 24 h, 10 µM, compound concentration 10 uM
[2] = 48 h, 1 µM, compound concentration 1 uM
[3] = 48 h, 10 µM, compound concentration 10 uM
[4] = 12 h, 1 µM, compound concentration 1 uM
[5] = 12 h, 10 µM, compound concentration 10 uM
[6] = 24 h, 1 µM, compound concentration 1 uM

With `Cc1onc(-c2ccccc2Cl)c1C(=O)N(C)c1ccc(Cl)cc1` the “Population Healthy Nuclei (%)” value (U2OS; [1]) was 67% and 85%, the “Population Hoechst High Intensity Objects (%)” value (U2OS; [1]) was 0% and the “Population Membrane Permeable-Phenotype (%)” value (U2OS; [1]) was 3%. For the same compound, the “Population Mitochondria Different-Phenotype (%)” value (U2OS; [1]) was 1%, the “Population Mitotic Cells (%)” value (U2OS; [1]) was 77% and 58% and the “Population Normal (%)” value (U2OS; [1]) was 100%. The “Population Pyknosed Nuclei (%)” value (U2OS; [1]) was 9% and 10%, the “Population Tubulin-Different-Phenotype (%)” value (U2OS; [1]) was 77% and 73% and the “Population Apoptotic (%)” value (U2OS; [2]) was 60% and 56%. For the same compound, the “Population Healthy Nuclei (%)” value (U2OS; [2]) was 75% and 91%, the “Population Hoechst High Intensity Objects (%)” value (U2OS; [2]) was 0% and the “Population Membrane Permeable-Phenotype (%)” value (U2OS; [2]) was 8% and 2%. The “Population Mitochondria Different-Phenotype (%)” value (U2OS; [2]) was 3% and 0%, the “Population Mitotic Cells (%)” value (U2OS; [2]) was 40% and 43% and the “Population Normal (%)” value (U2OS; [2]) was 100% and 99%. The “Population Pyknosed Nuclei (%)” value (U2OS; [2]) was 6%, the “Population Tubulin-Different-Phenotype (%)” value (U2OS; [2]) was 74% and 88% and the “Population Apoptotic (%)” value (U2OS; [3]) was 30% and 56%. The “Population Healthy Nuclei (%)” value (U2OS; [3]) was 76% and 89%, the “Population Hoechst High Intensity Objects (%)” value (U2OS; [3]) was 0% and the “Population Membrane Permeable-Phenotype (%)” value (U2OS; [3]) was 0% and 1%. The “Population Mitochondria Different-Phenotype (%)” value (U2OS; [3]) was 0% and 2%, the “Population Mitotic Cells (%)” value (U2OS; [3]) was 70% and 43% and the “Population Normal (%)” value (U2OS; [3]) was 100%. For the same compound, the “Population Pyknosed Nuclei (%)” value (U2OS; [3]) was 7% and 9%, the “Population Tubulin-Different-Phenotype (%)” value (U2OS; [3]) was 88% and 82% and the “Population Apoptotic (%)” value (HEK-293T; [4]) was 39% and 47%. For the same compound, the “Population Fragmented Nuclei (%)” value (HEK-293T; [4]) was 2% and 5%, the “Population Healthy Nuclei (%)” value (HEK-293T; [4]) was 80% and 83% and the “Population Hoechst High Intensity Objects (%)” value (HEK-293T; [4]) was 6%. For the same compound, the “Population Membrane Permeable-Phenotype (%)” value (HEK-293T; [4]) was 2% and 1%, the “Population Mitochondria Different-Phenotype (%)” value (HEK-293T; [4]) was 18% and 15% and the “Population Mitotic Cells (%)” value (HEK-293T; [4]) was 60% and 52%. The “Population Normal (%)” value (HEK-293T; [4]) was 93%, the “Population Pyknosed Nuclei (%)” value (HEK-293T; [4]) was 16% and 11% and the “Population Tubulin-Different-Phenotype (%)” value (HEK-293T; [4]) was 47% and 44%. The “Total Cell Count” value (HEK-293T; [4]) was 587 and 613, the “Population Apoptotic (%)” value (HEK-293T; [5]) was 50% and the “Population Fragmented Nuclei (%)” value (HEK-293T; [5]) was 3%. For the same compound, the “Population Healthy Nuclei (%)” value (HEK-293T; [5]) was 81% and 84%, the “Population Hoechst High Intensity Objects (%)” value (HEK-293T; [5]) was 5% and 7% and the “Population Membrane Permeable-Phenotype (%)” value (HEK-293T; [5]) was 4% and 1%. The “Population Mitochondria Different-Phenotype (%)” value (HEK-293T; [5]) was 26% and 20%, the “Population Mitotic Cells (%)” value (HEK-293T; [5]) was 50% and 49% and the “Population Normal (%)” value (HEK-293T; [5]) was 94% and 92%. The “Population Pyknosed Nuclei (%)” value (HEK-293T; [5]) was 15% and 11%, the “Population Tubulin-Different-Phenotype (%)” value (HEK-293T; [5]) was 77% and 55% and the “Total Cell Count” value (HEK-293T; [5]) was 575 and 625. For the same compound, the “Population Apoptotic (%)” value (HEK-293T; [6]) was 44% and 42%, the “Population Fragmented Nuclei (%)” value (HEK-293T; [6]) was 7% and the “Population Healthy Nuclei (%)” value (HEK-293T; [6]) was 83% and 86%. For the same compound, the “Population Hoechst High Intensity Objects (%)” value (HEK-293T; [6]) was 6% and 8%, the “Population Membrane Permeable-Phenotype (%)” value (HEK-293T; [6]) was 2% and the “Population Mitochondria Different-Phenotype (%)” value (HEK-293T; [6]) was 4% and 5%. The “Population Mitotic Cells (%)” value (HEK-293T; [6]) was 55% and 57%, the “Population Normal (%)” value (HEK-293T; [6]) was 93% and 91% and the “Population Pyknosed Nuclei (%)” value (HEK-293T; [6]) was 9% and 6%. For the same compound, the “Population Tubulin-Different-Phenotype (%)” value (HEK-293T; [6]) was 22%, the “Total Cell Count” value (HEK-293T; [6]) was 896 and 976 and the “Population Apoptotic (%)” value (HEK-293T; [1]) was 36% and 23%. For the same compound, the “Population Fragmented Nuclei (%)” value (HEK-293T; [1]) was 5% and 6%, the “Population Healthy Nuclei (%)” value (HEK-293T; [1]) was 84% and 85% and the “Population Hoechst High Intensity Objects (%)” value (HEK-293T; [1]) was 5% and 8%. The “Population Membrane Permeable-Phenotype (%)” value (HEK-293T; [1]) was 4%, the “Population Mitochondria Different-Phenotype (%)” value (HEK-293T; [1]) was 14% and 5% and the “Population Mitotic Cells (%)” value (HEK-293T; [1]) was 63% and 76%. The “Population Normal (%)” value (HEK-293T; [1]) was 94% and 91%, the “Population Pyknosed Nuclei (%)” value (HEK-293T; [1]) was 9% and 7% and the “Population Tubulin-Different-Phenotype (%)” value (HEK-293T; [1]) was 51% and 30%. For the same compound, the “Total Cell Count” value (HEK-293T; [1]) was 757 and 965, the “Population Apoptotic (%)” value (HEK-293T; [2]) was 12% and 17% and the “Population Fragmented Nuclei (%)” value (HEK-293T; [2]) was 11% and 9%. The “Population Healthy Nuclei (%)” value (HEK-293T; [2]) was 84% and 87%, the “Population Hoechst High Intensity Objects (%)” value (HEK-293T; [2]) was 8% and the “Population Membrane Permeable-Phenotype (%)” value (HEK-293T; [2]) was 4%. For the same compound, the “Population Mitochondria Different-Phenotype (%)” value (HEK-293T; [2]) was 1% and 0%, the “Population Mitotic Cells (%)” value (HEK-293T; [2]) was 87% and 82% and the “Population Normal (%)” value (HEK-293T; [2]) was 91%. The “Population Pyknosed Nuclei (%)” value (HEK-293T; [2]) was 3% and 2%, the “Population Tubulin-Different-Phenotype (%)” value (HEK-293T; [2]) was 8% and 11% and the “Total Cell Count” value (HEK-293T; [2]) was 2361 and 2103. For the same compound, the “Population Apoptotic (%)” value (HEK-293T; [3]) was 25% and 17%, the “Population Fragmented Nuclei (%)” value (HEK-293T; [3]) was 11% and 14% and the “Population Healthy Nuclei (%)” value (HEK-293T; [3]) was 84% and 82%. The “Population Hoechst High Intensity Objects (%)” value (HEK-293T; [3]) was 8%, the “Population Membrane Permeable-Phenotype (%)” value (HEK-293T; [3]) was 6% and the “Population Mitochondria Different-Phenotype (%)” value (HEK-293T; [3]) was 2% and 0%. For the same compound, the “Population Mitotic Cells (%)” value (HEK-293T; [3]) was 75% and 82%, the “Population Normal (%)” value (HEK-293T; [3]) was 91% and the “Population Pyknosed Nuclei (%)” value (HEK-293T; [3]) was 4% and 2%. For the same compound, the “Population Tubulin-Different-Phenotype (%)” value (HEK-293T; [3]) was 33% and 16% and the “Total Cell Count” value (HEK-293T; [3]) was 1552 and 2354.
